Measured values published in ChEMBL document CHEMBL3351592, “Marine spongian sesquiterpene phenols, dictyoceratin-C and smenospondiol, display hypoxia-selective growth inhibition against cancer cells” (2014).
Activity calls are given as the source filed them. The rule behind the calls is not given here.

Columns and labels:
[1] = test system: DU-145; assay: Inhibition of hypoxia-induced accumulation of HIF-1alpha in human DU145 cells at 10 to 30 uM after 24 hrs by Western blotting analysis; format: functional, cell-based
Outline: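 DU145 cells at 40% confluence pre-incubated 12 h normoxic (5% CO2, 37 °C) or hypoxic (94% N2, 5% CO2, 1% O2). Then treated 24 h under the same condition. Cells rinsed in ice-cold PBS and lysed in Tris-HCl pH 7.5 buffer with EDTA, PMSF, NaF, vanadate, SDS and protease/phosphatase inhibitors. Lysates run on SDS-PAGE and blotted with anti-HIF-1α and anti-β-actin. ECL detection.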

[2] = test system: DU-145; assay: Antiproliferative activity against human DU145 cells assessed as growth inhibition under hypoxic condition after 24 hrs by MTT assay; format: functional, cell-based
Outline: (§1)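 DU145 cells in RPMI 1640 with 10% heat-inactivated FBS, seeded at 1×10^4 cells/well, settled 4 h at 37 °C in 5% CO2. Then held 12 h either normoxic or hypoxic (94% N2, 5% CO2, 1% O2). Compound added and incubated a further 24 h under the same condition. Read by MTT; inhibition expressed as % of parallel negative controls. Mean ± SD of 3 experiments in triplicate.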

[3] = test system: DU-145; assay: Antiproliferative activity against human DU145 cells assessed as growth inhibition under hypoxic condition at 30 uM after 24 hrs by MTT assay; format: functional, cell-based; outline: as §1
[4] = test system: DU-145; assay: Antiproliferative activity against human DU145 cells assessed as growth inhibition under normoxic condition at 30 uM after 24 hrs by MTT assay; format: functional, cell-based; outline: as §1
[5] = test system: DU-145; assay: Inhibition of hypoxia-induced of VEGF production in human DU145 cells at 10 to 30 uM after 24 hrs by Western blotting analysis; format: functional, cell-based
Outline: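 DU145 cells at 40% confluence pre-incubated 12 h normoxic or hypoxic (1% O2), then treated 24 h. Medium incubated 12 h at 4 °C with anti-VEGF antibody, then with protein G agarose for 2 h at 4 °C. Beads washed 4 times in lysis buffer and boiled 5 min in SDS sample buffer. Run on SDS-PAGE, Western blotted, ECL detection.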

[6] = test system: DU-145; assay: Antiproliferative activity against human DU145 cells assessed as maximal growth inhibition under hypoxic condition at 10 uM after 24 hrs by MTT assay; format: functional; details: DU-145, 24 h; outline: as §1
[7] = test system: DU-145; assay: Antiproliferative activity against human DU145 cells assessed as growth inhibition under hypoxic condition at 1 to 30 uM after 24 hrs by MTT assay; format: functional, cell-based

Structure (SMILES): C=C1CCC[C@H]2[C@](C)(Cc3cc(C(=O)OC)ccc3O)[C@@H](C)CC[C@]12C
- inhibition [1]: Active
- inhibition [2]: Dose-dependent effect
- inhibition [3]: Active
- inhibition [4]: Active
- inhibition [5]: Active
- inhibition at 10 µM [6]: 43%

Structure (SMILES): C=C1CCC[C@H]2[C@](C)(CC3=C(O)C(=O)C=C(NCC(C)C)C3=O)[C@@H](C)CC[C@]12C
- inhibition [7]: inactive

Structure (SMILES): CC1=CCC[C@H]2[C@@H](C)[C@@](C)(CC3=C(O)C(=O)C=C(N)C3=O)CC[C@]12C
- inhibition [7]: inactive
- inhibition [1]: inactive
- inhibition [5]: inactive

Structure (SMILES): COC1=CC(=O)C(O)=C(C[C@@]2(C)CC[C@]3(C)C(C)=CCC[C@H]3[C@H]2C)C1=O
- inhibition [7]: inactive

Structure (SMILES): C=C1CCC[C@H]2[C@](C)(CC3=C(O)C(=O)C=C(NCCc4ccccc4)C3=O)[C@@H](C)CC[C@@]12C
- inhibition [7]: inactive

Structure (SMILES): C=C1CCC[C@H]2[C@](C)(Cc3cc(C(=O)OC)cc(O)c3O)[C@@H](C)CC[C@]12C
- inhibition [2]: Dose-dependent effect

Structure (SMILES): C=C1CCC[C@H]2[C@](C)(CC3=C(O)C(=O)C=C(NCC(C)C)C3=O)[C@@H](C)CC[C@@]12C
- inhibition [7]: inactive

Structure (SMILES): C=C1CCC[C@H]2[C@](C)(CC3=C(O)C(=O)C=C(OC)C3=O)[C@@H](C)CC[C@]12C
- inhibition [7]: inactive
